Publication PMC8359308 (Clinical Pharmacology in Drug Development, 2020)
Read-outs that look alike come from different tables or passages of the source.

Columns and labels:
[1] = tested on: cytochrome P450 (CYP) 3A4/5; conditions: human hepatocytes, reaction phenotyping; cited from earlier work
[2] = format: in vivo, human; conditions: for AUC(0-inf) / AUC(0-t) / Tmax: po, total glasdegib; for AUC(0-inf): AUCinf; for AUC(0-inf) / AUC(0-t) / Tmax / CL/F, total glasdegib / Cmax, total glasdegib: single oral 100 mg, fasted; for AUC(0-t): AUClast; for Tmax: median (range)
In short: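 Single oral 100 mg tablet dose of test compound after ≥10 h fast, with about 240 mL water and no food for 4 h. Plasma drawn predose and 1–120 h post-dose, total drug measured by validated LC-MS/MS. AUCinf (AUClast + Clast/kel, linear/log trapezoidal) and observed Cmax came from noncompartmental analysis. Log-transformed values were compared by one-way ANOVA (unequal variance), giving adjusted GMR versus normal-function controls with 90% CI.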

[3] = ketoconazole coadministered versus glasdegib alone; cited from earlier work
[4] = Unbound fraction in plasma by equilibrium dialysis; format: in vitro ADME, human; conditions: for f u (fraction of unbound drug in plasma): geometric mean (%CV); for f u in plasma: statistic not given
[5] = Phase I single-dose pharmacokinetics of unbound plasma glasdegib; format: in vivo, human; conditions: single oral 100 mg, fasted
In short: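 Single oral 100 mg tablet with about 240 mL water after a fast of at least 10 h, with no food for 4 h post-dose. Unbound samples were taken predose and at 1, 2 and 4 h. K2EDTA plasma was dialysed against PBS to equilibrium (6 h). Sertraline (300 ng/mL) served as positive control and glasdegib (100 ng/mL) as dialysis QC. Samples were read by LC-MS/MS (LLQ 1 ng/mL). Unbound parameters = fu × total noncompartmental values.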

[6] = mostly normal hepatic function or mild hepatic impairment; cited from earlier work
[7] = rifampin coadministered versus glasdegib alone; cited from earlier work
[8] = food with high calories and high fat content or concurrent rabeprazole; cited from earlier work
[9] = cited from earlier work
[10] = Safety assessment after single oral 100 mg dose; format: in vivo, human; conditions: all 24 participants
In short: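 Participants were confined from day -1 through day 6, with telephone follow-up 28–35 days post-dose. AEs, laboratory values, physical examination, vital signs, ECGs and concomitant medications were monitored throughout. AEs were treatment-emergent if onset or worsening came after dosing and before follow-up, and were coded with MedDRA 22.0. Baseline was the last predose measurement. Analysis was descriptive.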

[11] = human, plasma, 100 mg, moderate hepatic impairment (n = 8), arithmetic mean ± SD
[12] = human, plasma, 100 mg, moderate hepatic impairment (n = 8), geometric mean (%CV)
[13] = human, plasma, 100 mg, normal hepatic function (n = 8), arithmetic mean ± SD
[14] = human, plasma, 100 mg, normal hepatic function (n = 8), geometric mean (%CV)
[15] = human, plasma, 100 mg, severe hepatic impairment (n = 8), arithmetic mean ± SD
[16] = human, plasma, 100 mg, severe hepatic impairment (n = 8), geometric mean (%CV)
[17] = severe hepatic impairment cohort
[18] = moderate hepatic impairment (n = 8), arithmetic mean ± SD
[19] = moderate hepatic impairment (n = 8), geometric mean (%CV)
[20] = normal hepatic function (n = 8), arithmetic mean ± SD
[21] = normal hepatic function (n = 8), geometric mean (%CV)
[22] = severe hepatic impairment (n = 8), arithmetic mean ± SD
[23] = severe hepatic impairment (n = 8), geometric mean (%CV)

For CN1CC[C@@H](NC(=O)Nc2ccc(C#N)cc2)C[C@@H]1c1nc2ccccc2[nH]1 [glasdegib], the “enzyme in glasdegib biotransformation” value [1] is given as “major enzyme”, the half-life ([2]; human, plasma, oral, 100 mg, mean terminal half-life, range across all hepatic function groups) is given as 18.4 to 20.7 h and the AUC(0-inf) [2, 11] is given as 12300 ± 3500 ng·h/mL. It also gave an AUC(0-inf) [2, 12] of 11900 ng·h/mL, an AUC(0-inf) [2, 13] of 11900 ± 6100 ng·h/mL and an AUC(0-inf) [2, 14] of 10700 ng·h/mL. For the same compound, the AUC(0-inf) [2, 15] was 8660 ± 3130 ng·h/mL, the AUC(0-inf) [2, 16] was 8110 ng·h/mL and the AUC(0-t) [2, 11] was 12200 ± 3460 ng·h/mL. The AUC(0-t) [2, 12] was 11800 ng·h/mL, the AUC(0-t) [2, 13] was 11800 ± 6080 ng·h/mL and the AUC(0-t) [2, 14] was 10600 ng·h/mL. The AUC(0-t) [2, 15] was 8480 ± 3100 ng·h/mL, the AUC(0-t) [2, 16] was 7940 ng·h/mL and the Tmax ([2]; human, plasma, 100 mg, moderate hepatic impairment (n = 8)) was 2.5 h. The Tmax ([2]; human, plasma, 100 mg, normal hepatic function (n = 8)) was 1.5 h, the Tmax ([2]; human, plasma, 100 mg, severe hepatic impairment (n = 8)) was 1 h and the “reduction in AUCinf versus normal hepatic function, total glasdegib” value [2, 17] was 24%. For the same compound, the “reduction in Cmax versus normal hepatic function, total glasdegib” value [2, 17] was 42%, the “CL/F, total glasdegib” value [2, 18] was 8.8 ± 2.8 L/h and the “Cmax, total glasdegib” value [2, 18] was 899.8 ± 215.7 ng/mL. The “CL/F, total glasdegib” value [2, 19] was 8.4 (31) L/h, the “Cmax, total glasdegib” value [2, 19] was 875.9 (26) ng/mL and the “CL/F, total glasdegib” value [2, 20] was 10.2 ± 4.3 L/h. The “Cmax, total glasdegib” value [2, 20] was 989.9 ± 373.1 ng/mL, the “CL/F, total glasdegib” value [2, 21] was 9.3 (49) L/h and the “Cmax, total glasdegib” value [2, 21] was 924.4 (43) ng/mL. The “CL/F, total glasdegib” value [2, 22] was 13.3 ± 5.8 L/h, the “Cmax, total glasdegib” value [2, 22] was 612.0 ± 342.8 ng/mL and the “CL/F, total glasdegib” value [2, 23] was 12.3 (42) L/h. The “Cmax, total glasdegib” value [2, 23] was 536.3 (59) ng/mL, the “increase in glasdegib AUCinf” value [3] was 2.4 fold and the “increase in glasdegib Cmax” value [3] was 1.4 fold. For the same compound, the “f u (fraction of unbound drug in plasma)” value ([4]; moderate hepatic impairment (n = 8)) was 0.08 (7), the “f u in plasma” value ([4]; moderate hepatic impairment group) was 0.08 and the “f u (fraction of unbound drug in plasma)” value ([4]; normal hepatic function (n = 8)) was 0.08 (16). For the same compound, the “f u in plasma” value ([4]; normal hepatic function cohort) was 0.08, the “f u (fraction of unbound drug in plasma)” value ([4]; severe hepatic impairment (n = 8)) was 0.12 (15) and the “f u in plasma” value ([4]; severe hepatic impairment group) was 0.12. The “higher f u compared with the normal function cohort” value ([4]; severe impairment cohort) was 50%, the “CLu/F, unbound glasdegib” value [5, 18] was 104.6 ± 34.6 L/h and the “CLu/F, unbound glasdegib” value [5, 19] was 100.2 (31) L/h. For the same compound, the “CLu/F, unbound glasdegib” value [5, 20] was 124.7 ± 43.5 L/h, the “CLu/F, unbound glasdegib” value [5, 21] was 118.4 (35) L/h and the “CLu/F, unbound glasdegib” value [5, 22] was 111.9 ± 58.1 L/h. The “CLu/F, unbound glasdegib” value [5, 23] was 101.6 (47) L/h, the “baseline hepatic function as covariate for variation in glasdegib PK” value [6] was “not a statistically significant covariate” and the “decrease in glasdegib AUCinf” value [7] was “approximately 70%”. For the same compound, the “decrease in glasdegib Cmax” value [7] was 35%, the “effect on glasdegib exposure” value [8] was “minimal effect” and the “dose proportionality of pharmacokinetics” value [9] was “linear dose‐proportional pharmacokinetics”. The mean half-life ([9]; clinical dose of 100 mg once daily) was 17.4 h, the unbound in plasma ([9]; plasma protein binding, moderately to highly bound) was under 10% and the “clinically significant changes in laboratory values, vital signs, or ECGs” value [10] was “no clinically significant changes in vital signs or ECGs”. The “deaths, serious AEs, severe treatment-emergent AEs, discontinuations” value [10] was “no deaths, serious AEs, severe treatment‐emergent AEs, discontinuations from the study”.
